Where two headings read alike, the source gives them in different places.
Assays:
[1] = LogP by shake flask method; format: physicochemical; settings: n-octanol/water
How it was run: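 n-Octanol/water liquid-liquid partition ('shake flask'), following the OECD 107 guideline. Compound quantified in each phase by LC-MS; n = 3.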

[2] = target: T1, human recombinant MAGL (hMAGL) (Homo sapiens, UniProt Q99685); experiment: human recombinant MAGL inhibition enzyme assay; format: biochemical
T1 sequence (Q99685 1-303): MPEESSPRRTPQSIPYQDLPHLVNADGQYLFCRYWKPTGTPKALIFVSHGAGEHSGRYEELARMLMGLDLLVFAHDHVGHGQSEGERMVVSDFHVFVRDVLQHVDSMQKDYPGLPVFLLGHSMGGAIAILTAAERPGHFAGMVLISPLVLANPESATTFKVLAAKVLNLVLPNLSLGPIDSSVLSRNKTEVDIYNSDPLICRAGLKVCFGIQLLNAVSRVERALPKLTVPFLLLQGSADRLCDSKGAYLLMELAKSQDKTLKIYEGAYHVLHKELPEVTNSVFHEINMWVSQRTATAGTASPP
How it was run: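 Commercial MAGL inhibitor screening kit with human recombinant enzyme, run per the manufacturer's instructions. JZL195 was the positive control. IC50 from dose-response curve fitting, averaged over 3–5 runs.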

brain = experiment: PET brain uptake of 19; settings: in vivo
rat brain MAGL [3] = target: T2, rat brain MAGL (Rattus norvegicus, UniProt Q8R431); experiment: [3H]2-OG hydrolysis assay; format: biochemical; settings: for IC50: IC50, inhibition of [3H]2-OG hydrolysis, 0.5 μM [3H]2-OG; for pIC50 in [3H]2-OG assay: positive control
T2 sequence (Q8R431 1-303): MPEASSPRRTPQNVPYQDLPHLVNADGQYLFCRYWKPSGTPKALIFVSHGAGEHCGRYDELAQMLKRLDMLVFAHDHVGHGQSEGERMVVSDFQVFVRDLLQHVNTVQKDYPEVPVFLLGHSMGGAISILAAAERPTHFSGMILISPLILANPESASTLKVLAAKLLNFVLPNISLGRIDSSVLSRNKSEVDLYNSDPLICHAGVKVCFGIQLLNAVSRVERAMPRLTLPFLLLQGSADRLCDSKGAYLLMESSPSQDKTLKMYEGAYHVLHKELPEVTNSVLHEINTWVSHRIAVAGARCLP
How it was run: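 Rat brain preparation, test compound and buffer (10 mM Tris-HCl, 1 mM EDTA, pH 7.4) were preincubated 0–60 min. [3H]2-OG diluted with unlabelled 2-OG was then added to 0.5 μM final, with 0.125% w/v fatty acid-free BSA. Kinetics: no preincubation, 2 min incubation. Reversibility: 60 min preincubation, then 20-fold dilution. JZL184 was the positive control. Means of 3–4 runs.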

ABHD12 = target: T3, ABHD12 (Mus musculus, UniProt Q99LR1); experiment: activity based protein profiling; format: biochemical; settings: up to 10 μM concentration
T3 sequence (Q99LR1 1-398): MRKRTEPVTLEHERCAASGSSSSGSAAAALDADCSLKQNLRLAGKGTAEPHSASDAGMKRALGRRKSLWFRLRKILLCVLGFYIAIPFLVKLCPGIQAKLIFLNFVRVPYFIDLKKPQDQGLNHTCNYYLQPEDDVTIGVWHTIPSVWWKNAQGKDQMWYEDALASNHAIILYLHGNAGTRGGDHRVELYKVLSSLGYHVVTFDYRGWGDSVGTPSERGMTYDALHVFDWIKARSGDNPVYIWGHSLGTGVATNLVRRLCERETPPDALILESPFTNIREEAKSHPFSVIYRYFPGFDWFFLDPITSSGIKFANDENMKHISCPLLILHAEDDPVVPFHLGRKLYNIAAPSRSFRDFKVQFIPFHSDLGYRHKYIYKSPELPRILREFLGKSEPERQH
How it was run: (§1)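 Mouse brain membrane proteome (1 mg/mL) preincubated with DMSO or test compound (1 and 10 μM) for 30 min at 37 °C. FP-rhodamine (1 μM final) was then added for 1–180 min at room temperature. Samples were separated by SDS-PAGE and read by in-gel fluorescence. Band intensity is given relative to DMSO (100%). MJN110 was the positive control; 3 runs.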

ABHD6 = target: T4, ABHD6 (Mus musculus, UniProt Q8R2Y0); experiment: activity based protein profiling; format: biochemical; settings: up to 10 μM concentration
T4 sequence (Q8R2Y0 1-336): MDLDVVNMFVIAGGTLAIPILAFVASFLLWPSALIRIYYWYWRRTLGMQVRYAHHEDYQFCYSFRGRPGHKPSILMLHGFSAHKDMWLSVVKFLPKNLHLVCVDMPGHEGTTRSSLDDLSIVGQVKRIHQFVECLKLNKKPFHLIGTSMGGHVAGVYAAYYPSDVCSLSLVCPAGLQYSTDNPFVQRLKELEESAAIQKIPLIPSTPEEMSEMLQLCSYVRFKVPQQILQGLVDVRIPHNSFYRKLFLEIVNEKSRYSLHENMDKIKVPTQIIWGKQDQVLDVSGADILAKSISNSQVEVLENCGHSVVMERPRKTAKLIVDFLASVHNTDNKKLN
How it was run: as §1

CB2 = CB2 (Homo sapiens, UniProt P34972); experiment: CB2 receptor agonist and antagonist assays; format: cell-based; settings: up to 30 μM concentration
How it was run: (§2)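 Run by the NIMH Psychoactive Drug Screening Program to its published protocols, in agonist and antagonist formats. CP55940 was the agonist control at both receptors. Rimonabant was the CB1 antagonist control and SR144528 the CB2 antagonist control. Dose-response curves were generated, averaged over 3–5 runs.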

CB1 = CB1 (Homo sapiens, UniProt P21554); experiment: CB1 receptor agonist and antagonist assays; format: cell-based; settings: up to 30 μM concentration
How it was run: as §2

FAAH = target: T5, FAAH (Rattus norvegicus, UniProt P97612); experiment: [3H]AEA hydrolysis assay; format: biochemical
T5 sequence (P97612 1-579): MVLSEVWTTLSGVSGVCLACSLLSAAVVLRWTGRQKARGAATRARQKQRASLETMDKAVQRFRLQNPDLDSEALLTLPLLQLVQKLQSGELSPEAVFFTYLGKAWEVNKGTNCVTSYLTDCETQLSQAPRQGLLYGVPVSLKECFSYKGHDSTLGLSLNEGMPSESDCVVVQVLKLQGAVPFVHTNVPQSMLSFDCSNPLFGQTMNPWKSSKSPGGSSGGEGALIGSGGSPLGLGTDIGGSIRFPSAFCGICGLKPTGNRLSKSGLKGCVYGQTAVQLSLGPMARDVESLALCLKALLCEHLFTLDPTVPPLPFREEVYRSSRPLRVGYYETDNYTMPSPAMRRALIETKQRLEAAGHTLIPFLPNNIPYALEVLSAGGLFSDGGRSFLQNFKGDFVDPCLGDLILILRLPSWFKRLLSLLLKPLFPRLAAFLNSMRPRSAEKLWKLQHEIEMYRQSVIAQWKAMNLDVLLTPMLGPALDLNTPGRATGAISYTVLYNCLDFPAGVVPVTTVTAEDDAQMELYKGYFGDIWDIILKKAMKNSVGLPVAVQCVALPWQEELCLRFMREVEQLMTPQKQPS

rat brain MAGL [4] = target: T2, rat brain MAGL; settings: read-out: IC50, inhibition of [3H]2-OG hydrolysis, cited from earlier work

Chain of CB2 (P34972 whole entry, species assumed): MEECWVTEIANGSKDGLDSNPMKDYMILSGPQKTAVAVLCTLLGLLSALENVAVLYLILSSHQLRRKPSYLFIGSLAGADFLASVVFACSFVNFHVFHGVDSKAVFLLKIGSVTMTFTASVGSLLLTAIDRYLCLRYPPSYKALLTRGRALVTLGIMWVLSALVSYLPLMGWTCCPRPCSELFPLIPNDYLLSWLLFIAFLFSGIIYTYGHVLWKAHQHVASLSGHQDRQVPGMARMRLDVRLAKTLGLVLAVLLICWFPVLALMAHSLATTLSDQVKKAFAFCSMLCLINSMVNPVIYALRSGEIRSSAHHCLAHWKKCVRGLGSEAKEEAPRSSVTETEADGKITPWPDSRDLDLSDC
Chain of CB1 (P21554 whole entry, species assumed): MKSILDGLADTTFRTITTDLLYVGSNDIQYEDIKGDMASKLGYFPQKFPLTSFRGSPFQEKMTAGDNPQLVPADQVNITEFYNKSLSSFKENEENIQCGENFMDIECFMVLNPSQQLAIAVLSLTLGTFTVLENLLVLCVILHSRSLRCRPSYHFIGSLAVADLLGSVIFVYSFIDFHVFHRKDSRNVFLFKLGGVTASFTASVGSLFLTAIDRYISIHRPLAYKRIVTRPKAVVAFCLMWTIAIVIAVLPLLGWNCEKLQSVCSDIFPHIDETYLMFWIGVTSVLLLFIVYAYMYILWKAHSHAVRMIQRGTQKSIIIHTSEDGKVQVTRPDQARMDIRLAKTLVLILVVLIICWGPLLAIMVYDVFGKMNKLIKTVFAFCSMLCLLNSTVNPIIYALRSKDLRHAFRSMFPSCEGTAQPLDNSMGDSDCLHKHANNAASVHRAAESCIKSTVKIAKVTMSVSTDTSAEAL

O=C(OC(C(F)(F)F)C(F)(F)F)N1CC(c2nc(-c3ccc(F)cc3)no2)C1 [Compound 8, 1,1,1,3,3,3-hexafluoropropan-2-yl 3-(3-(4-fluorophenyl)-1,2,4-oxadiazol-5-yl)azetidine-1-carboxylate]
logP [1]: 1.45 ± 0.01 | IC50 [2]: 13.4 nM

O=C(OC(C(F)(F)F)C(F)(F)F)N1CC(c2nc(-c3ccc(F)cc3)no2)C1 [Compound 19, ^11C-carbonyl labeled 1,1,1,3,3,3-hexafluoropropan-2-yl 3-(3-(4-fluorophenyl)-1,2,4-oxadiazol-5-yl)azetidine-1-carboxylate]
peak SUV in brain (brain): ca. 1.4 SUV

COc1ccc(-c2noc(C3CN(C(=O)OC(C(F)(F)F)C(F)(F)F)C3)n2)cc1 [Compound 10, 1,1,1,3,3,3-hexafluoropropan-2-yl 3-(3-(4-methoxyphenyl)-1,2,4-oxadiazol-5-yl)azetidine-1-carboxylate]
Ki (rat brain MAGL [3]): 1.03 nM | time-dependency of inhibition (rat brain MAGL [3]; 0.2, 0.6 and 1 nM inhibitor): time-dependent inhibition | IC50 (rat brain MAGL [3]; 60 min of pre-incubation): 0.68 nM | IC50 (rat brain MAGL [3]; without pre-incubation): 3.9 nM | binding mechanism (rat brain MAGL [3]; dilution experiments and ABPP time course): irreversible binding mechanism | interaction with ABHD12 (ABHD12): No significant interactions | logP [1]: 1.23 ± 0.1 | interaction with ABHD6 (ABHD6): No significant interactions | IC50 [2]: 12.7 nM | interaction with CB2 (CB2): No significant interactions | interaction with CB1 (CB1): No significant interactions | selectivity towards MAGL over FAAH (FAAH): 30–50 fold

COc1cccc(-c2noc(C3CN(C(=O)OC(C(F)(F)F)C(F)(F)F)C3)n2)c1 [Compound 11, 1,1,1,3,3,3-hexafluoropropan-2-yl 3-(3-(3-methoxyphenyl)-1,2,4-oxadiazol-5-yl)azetidine-1-carboxylate]
logP [1]: 1.17 ± 0.14

O=C(Oc1ccc([N+](=O)[O-])cc1)N1CCC(C(O)(c2ccc3c(c2)OCO3)c2ccc3c(c2)OCO3)CC1 [JZL184]
pIC50 in [3H]2-OG assay (rat brain MAGL [3]; 60 min preincubation): 8.24±0.02 | pIC50 in [3H]2-OG assay (rat brain MAGL [3]; without preincubation): 6.46±0.04 | IC50 (rat brain MAGL [4]; preincubation 0 min): 350 nM | IC50 (rat brain MAGL [4]; preincubation 30 min): 12 nM | IC50 (rat brain MAGL [4]; preincubation 60 min): 5.8 nM

O=C(OC(C(F)(F)F)C(F)(F)F)N1CC(c2nc(-c3cccc(F)c3)no2)C1 [Compound 9, 1,1,1,3,3,3-hexafluoropropan-2-yl 3-(3-(3-fluorophenyl)-1,2,4-oxadiazol-5-yl)azetidine-1-carboxylate]
logP [1]: 1.42 ± 0.11

O=C(Oc1ccc([N+](=O)[O-])cc1)N1CCN(Cc2cccc(Oc3ccccc3)c2)CC1 [JZL195, reference compound]
block of human recombinant MAGL hydrolysis ([2]; 4.4 μM, positive control): completely blocked

Source: paper PMC5966020 (Journal of medicinal chemistry, 2018)
